One may read the IC50 as the point on the concentration scale where inhibition reaches its midpoint. Lower therefore signals inhibition by little substance. By Tm is commonly meant the temperature at the midpoint of the melting transition. Broadly, the ΔTm is the shift of the melting midpoint relative to a reference.

The structures appear in SMILES notation.

Results on nine compounds are retold here after ChEMBL document CHEMBL1155802, “Synthesis, DNA binding, and cytotoxic evaluation of new analogs of diallyldisulfide, an active principle of garlic” (Bioorg Med Chem, 2008).

The test system of one test is Hepatocyte. Nature of the test: Cytotoxicity against rat primary hepatocytes after 24 hrs by MTT assay. The class given is cell-based. The method in brief:
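Hepatocytes were isolated from rat liver and cultured in DMEM with 10% FBS at 37 °C under 5% CO2/[…]. Cells were seeded at 1×10^5 cells/ml and exposed to analog at 1–1000 µM for 24 h. MTT was then added for 4 h, formazan was dissolved in DMSO, and A540 was read. Each dose was run in triplicate, and IC50 was derived from mean OD versus concentration curves.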

The subject of test [1] is Rattus norvegicus. The experiment in a line: Decrease in hepatic cholesterol level in hypercholesterolemic Wistar rat at 20 mg/kg, po for 1 week with diet. The class given is functional. The method, boiled down: (§1)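 Adult male Wistar rats (100–120 g) were used, six per group. They received 5% cholesterol diet for 1 week, then cholesterol-rich diet plus compound at 20 mg/Kgwt, as a suspension in water, po, during week 2. Controls were saline-fed and cholesterol-only groups. Hepatic and serum cholesterol and triglycerides were measured by enzymatic assays. Values are mean ± SE from duplicate assays, compared with the hypercholesterolemic group.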

Test [2] concerns Rattus norvegicus. Nature of the test: Decrease in serum cholesterol level in hypercholesterolemic Wistar rat at 20 mg/kg, po for 1 week with diet. The class given is functional. The method, boiled down: as §1
The test system of test [3] is Rattus norvegicus. Nature of the test: Decrease in hepatic triglyceride level in hypercholesterolemic Wistar rat at 20 mg/kg, po for 1 week with diet. The class given is functional. The method in brief: as §1
Test [4] relates to Rattus norvegicus. Nature of the test: Decrease in serum triglyceride level in hypercholesterolemic Wistar rat at 20 mg/kg, po for 1 week with diet. The class given is functional. The method, boiled down: as §1
The test system of test [5] is DNA. The experiment in a line: Binding affinity to calf thymus DNA assessed as melting temperature at pH 7.4 by thermal denaturation assay. The class given is nucleic-acid assay. To be noted: Bos taurus.
The subject of test [6] is DNA. The experiment in a line: Binding affinity to calf thymus DNA assessed as change in melting temperature by thermal denaturation assay. The class given is nucleic-acid assay. To be noted: Bos taurus.
Test [7] in a line: Binding affinity to AT(d(AT)10) oligonucleotide assessed as melting temperature at pH 7.4 by thermal denaturation assay.
Test [8] is described as follows: Binding affinity to AT(d(AT)10) oligonucleotide assessed as change in melting temperature by thermal denaturation assay.
A short description of test [9]: Binding affinity to GC(d(GC)7) oligonucleotide assessed as melting temperature at pH 7.4 by thermal denaturation assay.
Test [10] can be described thus: Binding affinity to GC(d(GC)7) oligonucleotide assessed as change in melting temperature by thermal denaturation assay.
A short description of test [11]: Binding affinity to GC(d(GC)7) oligonucleotide assessed as binding constant at DNA melting temperature at 12.5 uM. The method, boiled down:
(§2)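 Binding constants came from absorbance at 260 nm versus temperature, 25 to 100 °C at 1 °C/min. Conditions were 20 mM sodium phosphate pH 7.4, 100 mM NaCl, 2.5 μM DNA (bp) and a saturating 12.5 μM analog.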

For test [12], the system named is DNA. Nature of the test: Binding affinity to calf thymus DNA assessed as binding constant at DNA melting temperature at 12.5 uM. The class given is nucleic-acid assay. To be noted: Bos taurus. The method in brief: as §2

`Brc1ccc(/C=C/CSSC/C=C/c2ccc(Br)cc2Br)c(Br)c1` came in with a half-maximal inhibitory concentration (IC50) in the test with Hepatocyte of 275 µM. The Activity was 2.12 mg/dL in the test with Rattus norvegicus [1], 41.61 mg/dL in the test with Rattus norvegicus [2], 21.79 mg/dL in the test on Rattus norvegicus [3] and 34.65 mg/dL with Rattus norvegicus [4]. For the same compound, the results for the Tm (in the test with DNA [5]; in test [7]; in test [9]) were 81 °C, 50 °C and 93 °C, respectively. Besides, the ΔTm with DNA [6] was 8 °C; in test [8] it was -2 °C; in [10], 6 °C.
Take `FC(F)(F)c1ccc(/C=C/CSSC/C=C/c2ccc(C(F)(F)F)cc2)cc1`: in the test on Hepatocyte, inhibition was half-maximal at 140 µM (IC50). The Activity with Rattus norvegicus [1] amounted to 2.12 mg/dL; in the test with Rattus norvegicus [2], 42.69 mg/dL; with Rattus norvegicus [3], 20.57 mg/dL; in the test on Rattus norvegicus [4] it was 35.09 mg/dL. The Tm in the test with DNA [5] turned out to be 78 °C; in test [7], 52 °C; in test [9], 91 °C. In addition, the thermal shift (ΔTm) in the test on DNA [6] was 5 °C; in test [8], 0 °C; in test [10], 4 °C.
Compound `O=[N+]([O-])c1ccc(/C=C/CSSC/C=C/c2ccc([N+](=O)[O-])cc2)cc1` had a 50% inhibitory concentration (IC50) in the test with Hepatocyte of 335 µM. For the same compound, the Activity with Rattus norvegicus [1] amounted to 1.97 mg/dL; in the test on Rattus norvegicus [2], 38.37 mg/dL; in the test with Rattus norvegicus [3], 19.8 mg/dL; with Rattus norvegicus [4] it was 33.32 mg/dL. In addition, the results for the Tm (with DNA [5]; in test [7]; in [9]) were 80 °C, 52 °C and 94 °C, respectively. Besides, the ΔTm in the test with DNA [6] amounted to 7 °C; in [8] it was 0 °C; in [10], 7 °C.
As for `Clc1ccccc1/C=C/CSSC/C=C/c1ccccc1Cl`, the K in test [11] was 6.9 ×10⁶ /M; with DNA [12] it was 4.03 ×10⁵ /M. Moreover, the IC50 with Hepatocyte amounted to 425 µM. Also, the Activity with Rattus norvegicus [1] was determined as 1.87 mg/dL; in the test on Rattus norvegicus [2], 37.29 mg/dL; in the test with Rattus norvegicus [3] it was 19.28 mg/dL; in the test on Rattus norvegicus [4] it was 32.87 mg/dL. The midpoint of thermal melting (Tm) is 81 °C in the test with DNA [5], 49 °C in test [7] and 93 °C in [9]. Also, the thermal shift (ΔTm) was 8 °C with DNA [6], -3 °C in [8] and 6 °C in [10].
`Brc1ccccc1/C=C/CSSC/C=C/c1ccccc1Br`: it took 365 µM to reach half-maximal inhibition in the test with Hepatocyte (IC50). For the same compound, the Activity came to 2.07 mg/dL in the test on Rattus norvegicus [1], 41.07 mg/dL with Rattus norvegicus [2], 21.41 mg/dL in the test with Rattus norvegicus [3] and 35.54 mg/dL in the test on Rattus norvegicus [4]. In addition, the Tm was determined as 80 °C with DNA [5], 52 °C in test [7] and 92 °C in test [9]. Moreover, the thermal shift (ΔTm) in the test with DNA [6] worked out at 7 °C; in [8], 0 °C; in test [10], 5 °C.
As for `C=CCS[S+]([O-])CC=C` (configuration not stated) [ALLICIN], the Activity in the test on Rattus norvegicus [1] came out at 2.15 mg/dL; in the test with Rattus norvegicus [2], 42.69 mg/dL; in the test with Rattus norvegicus [3] it was 20.34 mg/dL; in the test with Rattus norvegicus [4], 36.86 mg/dL.
Take `Clc1ccc(/C=C/CSSC/C=C/c2ccc(Cl)cc2Cl)c(Cl)c1`: in the test with Hepatocyte, the IC50 was found to be 350 µM. Besides, the Activity in the test with Rattus norvegicus [1] stood at 2.04 mg/dL; in the test on Rattus norvegicus [2], 42.15 mg/dL; in the test on Rattus norvegicus [3], 20.61 mg/dL; in the test on Rattus norvegicus [4], 34.65 mg/dL. The melting temperature (Tm) with DNA [5] was 81 °C; in test [7], 51 °C; in test [9], 93 °C. Besides, the ΔTm in the test on DNA [6] is 8 °C; in [8], -1 °C; in test [10], 6 °C.
As for `CC[C@H](C)C(=O)O[C@H]1C[C@@H](C)C=C2C=C[C@H](C)[C@H](CC[C@@H]3C[C@@H](O)CC(=O)O3)[C@H]21` [LOVASTATIN], the Activity stood at 1.6 mg/dL in the test on Rattus norvegicus [1], 36.21 mg/dL in the test with Rattus norvegicus [2], 17.35 mg/dL in the test with Rattus norvegicus [3] and 31.98 mg/dL in the test with Rattus norvegicus [4].
Turning to `Fc1ccc(/C=C/CSSC/C=C/c2ccc(F)cc2)cc1`, it took 155 µM to reach half-maximal inhibition in the test on Hepatocyte (IC50). Moreover, the Activity was determined as 2.07 mg/dL in the test with Rattus norvegicus [1], 42.15 mg/dL in the test with Rattus norvegicus [2], 21.03 mg/dL in the test with Rattus norvegicus [3] and 35.54 mg/dL with Rattus norvegicus [4]. Further, the results for the Tm (in the test with DNA [5]; in test [7]; in test [9]) were 79 °C, 51 °C and 92 °C, respectively. For the same compound, the ΔTm in the test on DNA [6] is 6 °C; in [8] it was -1 °C; in test [10], 5 °C.
